ChEMBL document CHEMBL1147350, “Sesquiterpene-derived metabolites from the deep water marine sponge Poecillastra sollasi” (J Nat Prod, 1993)
In brackets after ≈: the same amount, converted by molar mass.

Tests used:
P388 = assay: Cytotoxicity against mouse P388 cells by MTT assay; format: functional, cell-based
Candida albicans = assay: Antifungal activity against Candida albicans ATCC 44506 after 24 hrs by standard microdilution broth technique; format: functional; conditions: ATCC 44506, 24 h
Method in brief: (§1)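 Broth microdilution MIC in 50 μl total volume. C. albicans ATCC 44506 grown in Sabouraud dextrose broth at 37° for 24 h; Cr. neoformans ATCC 32045 in Emmon's modification of Sabouraud dextrose broth at 37° for 48 h. MIC taken as lowest drug concentration giving complete growth inhibition.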

Cryptococcus neoformans = assay: Antifungal activity against Cryptococcus neoformans ATCC 32045 after 48 hrs by standard microdilution broth technique; format: functional; conditions: ATCC 32045, 48 h; method in brief: as §1
A549 = assay: Cytotoxicity against human A549 cells by MTT assay; format: functional, cell-based
[1] = Displacement of [125I]angiotensin 2 from angiotensin 2 receptor in rat aorta smooth muscle cell membrane by genesys gamma counting
Method in brief: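 Duplicate tubes: 0.88 nM (final) [125I]angiotensin II, membranes 75–125 μg/ml protein, 3 h at 25°; nonspecific with 1 μM unlabeled angiotensin II. GF/C filtration, gamma counting, nonlinear regression.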

Row | MIC (Candida albicans) | MIC (Cryptococcus neoformans) | IC50 [1] | Structure (SMILES) | IC50 (P388) | IC50 (A549)
1 | 125 µg/mL (≈ 376 µM) | 31.2 µg/mL (≈ 93.8 µM) | – | CC1=CCC[C@@H](C)[C@]1(C)CC/C(C)=C/C(=O)N[C@@H]1CCCNC1=O [SOLLASIN B] | 6 µg/mL (≈ 18 µM) | 17 µg/mL (≈ 51.1 µM)
2 | 31.2 µg/mL (≈ 90 µM) | 15.6 µg/mL (≈ 45 µM) | 63 µM | CC1=CCC[C@@H](C)[C@]1(C)CC/C(C)=C/C(=O)N[C@@H]1CCCCNC1=O [SOLLASIN C] | 8.4 µg/mL (≈ 24.2 µM) | 11 µg/mL (≈ 31.7 µM)
3 | – | – | 42 µM | COc1cc(/C=C(\C)CC[C@]2(C)C(C)=CCC[C@H]2C)oc(=O)c1 [SOLLASIN D] | 5.5 µg/mL (≈ 17.4 µM) | 11.3 µg/mL (≈ 35.7 µM)
4 | 25 µg/mL (≈ 90.4 µM) | 25 µg/mL (≈ 90.4 µM) | – | CC1=CC(=O)CC(C)(CC[C@]2(C)C(C)=CCC[C@H]2C)O1 (some centres undefined) [SOLLASIN E] | – | –
